Test results: ChEMBL document CHEMBL4257502, “Anti-cancer effect of a novel 2,3-didithiocarbamate-substituted naphthoquinone as a tumor metabolic suppressor in vitro and in vivo” (Medchemcomm, 2018)
Blank lines part the entries; values can stand above or below the compound they belong to. Activity calls are given as the source filed them. The rule behind the calls is not given here.

Tests used:
[1] = species: Homo sapiens; assay: Selectivity ratio of IC50 for recombinant human N-terminal His-tagged PKL expressed in Escherichia coli to IC50 for recombinant human N-terminal His-tagged PKM2 expressed in Escherichia coli
[2] = species: Homo sapiens; assay: Selectivity ratio of IC50 for recombinant human N-terminal His-tagged PKM1 expressed in Escherichia coli to IC50 for recombinant human N-terminal His-tagged PKM2 expressed in Escherichia coli
[3] = molecular target: T1, Pyruvate kinase PKM (Homo sapiens, UniProt P14618); assay: Inhibition of PKM2 in human HCT116 cells assessed as reduction in beta-catenin-induced CCND1 gene expression at 20 uM after 8 hrs by RT-qPCR analysis; format: cell-based
Summary of the method: (§1)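 HCT116 cells seeded at 5 × 10^5 per well and treated 24 h later with 20 μM for 8 h. RNA extracted with TRIzol and reverse-transcribed. GLUT1, LDH and CCND1 transcripts quantified by SYBR Green qPCR.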
Target sequence in this assay (P14618 2-531 limits assumed): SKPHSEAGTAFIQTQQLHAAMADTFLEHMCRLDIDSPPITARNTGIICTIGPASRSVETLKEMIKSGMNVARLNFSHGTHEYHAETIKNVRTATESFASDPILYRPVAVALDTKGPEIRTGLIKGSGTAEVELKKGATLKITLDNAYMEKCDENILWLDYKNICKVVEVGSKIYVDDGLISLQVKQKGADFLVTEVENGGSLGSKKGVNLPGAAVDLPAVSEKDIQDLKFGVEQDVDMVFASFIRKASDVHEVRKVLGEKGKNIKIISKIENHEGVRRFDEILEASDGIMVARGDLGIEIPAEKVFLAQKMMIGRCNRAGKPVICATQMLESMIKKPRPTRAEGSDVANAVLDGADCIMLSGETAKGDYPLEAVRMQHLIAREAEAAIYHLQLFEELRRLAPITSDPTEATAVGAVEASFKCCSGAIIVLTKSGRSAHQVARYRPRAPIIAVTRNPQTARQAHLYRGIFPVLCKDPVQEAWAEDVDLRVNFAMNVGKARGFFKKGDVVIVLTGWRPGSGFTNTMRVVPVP

[4] = molecular target: T1, Pyruvate kinase PKM; assay: Inhibition of recombinant human N-terminal His-tagged PKM2 expressed in Escherichia coli preincubated for 25 mins in presence of PEP/FBP followed by ADP/NADH addition measured after 25 mins by PK-LDH assay
Target sequence in this assay (P14618 whole entry): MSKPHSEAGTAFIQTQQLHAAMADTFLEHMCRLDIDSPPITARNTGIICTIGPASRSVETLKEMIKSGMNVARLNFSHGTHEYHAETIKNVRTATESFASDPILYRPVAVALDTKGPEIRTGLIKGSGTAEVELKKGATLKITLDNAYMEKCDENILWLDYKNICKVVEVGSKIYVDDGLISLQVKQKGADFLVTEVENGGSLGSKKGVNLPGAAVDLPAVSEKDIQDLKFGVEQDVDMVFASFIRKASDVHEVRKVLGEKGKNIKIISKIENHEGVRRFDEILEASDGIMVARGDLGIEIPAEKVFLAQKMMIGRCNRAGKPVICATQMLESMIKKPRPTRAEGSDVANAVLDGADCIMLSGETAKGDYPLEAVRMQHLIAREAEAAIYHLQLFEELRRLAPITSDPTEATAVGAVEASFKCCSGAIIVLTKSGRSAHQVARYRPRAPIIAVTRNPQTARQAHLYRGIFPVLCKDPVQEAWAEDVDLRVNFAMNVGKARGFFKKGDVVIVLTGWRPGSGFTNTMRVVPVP

[5] = test system: spontaneous PTEN-deleted breast carcinoma (Mus musculus); assay: Antitumor activity against mouse spontaneous PTEN-deleted breast carcinoma assessed as reduction in tumor growth at 50 mg/kg, ip administered every 2 days for 36 days
[6] = test system: NCI-H1299; assay: Cytotoxicity against human NCI-H1299 cells after 48 hrs by MTS assay; format: functional, cell-based
Summary of the method: (§2)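 Cells seeded at 5000–10 000 per well and treated 12 h later with a range of concentrations for 48 h. Viability read by MTS reduction. IC50 reported ± SD.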

[7] = test system: BEAS-2B; assay: Cytotoxicity against human BEAS2B cells after 48 hrs by MTS assay; format: cell-based; summary of the method: as §2
[8] = test system: B16; assay: Antitumor activity against mouse B16 cells implanted in C57BL/6 mouse assessed as tumor weight at 25 mg/kg, ip administered every 2 days for 12 days relative to control; format: functional
Summary of the method: (§3)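 Female mice given 1 × 10^6 B16 cells subcutaneously in the armpit. Dosing began about 6 days later, once tumors appeared, with N = 7 per group. Compound or vehicle (5% v/v DMAC in olive oil) was given ip every two days at 25 or 50 mg kg–1. Tumor volume was measured every two days as V = L(S2)π/6. Tumors were weighed individually. T/C was taken as relative tumor volume growth rate.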

[9] = test system: B16; assay: Antitumor activity against mouse B16 cells implanted in C57BL/6 mouse assessed as reduction in tumor weight at 50 mg/kg, ip administered every 2 days for 12 days relative to control; format: functional; design: scale not given: the % may be the effect or the level left; summary of the method: as §3
[10] = molecular target: T1, Pyruvate kinase PKM; assay: Inhibition of recombinant human N-terminal His-tagged PKM1 expressed in Escherichia coli preincubated for 25 mins in presence of PEP/FBP followed by ADP/NADH addition measured after 25 mins by PK-LDH assay
Target sequence in this assay (P14618 whole entry): as above

[11] = test system: HCT-116; assay: Cytotoxicity against human HCT116 cells assessed as reduction in ATP production at 10 to 20 uM after 6 hrs by CellTiter-Glo luminescent assay; format: functional, cell-based
Summary of the method: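 HCT116 cells seeded at 5 × 10^5 per well in 6-well plates. Exposed 24 h later to 10 μM or 20 μM for 6 h. Cellular ATP read by CellTiter-Glo luminescence.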

[12] = test system: Mus musculus; assay: Toxicity in C57BL/6 mouse implanted with mouse B16 cells assessed as effect on body weight at 25 to 50 mg/kg, ip administered every 2 days for 12 days; format: organism-based; conditions: in vivo; summary of the method: as §3
[13] = test system: MCF7; assay: Cytotoxicity against human MCF7 cells after 48 hrs by MTS assay; format: functional, cell-based; summary of the method: as §2
[14] = test system: MDA-MB-231; assay: Cytotoxicity against human MDA-MB-231 cells after 48 hrs by MTS assay; format: functional, cell-based; summary of the method: as §2
[15] = test system: HCT-116; assay: Cytotoxicity against human HCT116 cells after 48 hrs by MTS assay; format: functional, cell-based; summary of the method: as §2
[16] = molecular target: T1, Pyruvate kinase PKM; assay: Inhibition of PKM2 in human HCT116 cells assessed as reduction in cMYC-induced GLUT1 gene expression at 20 uM after 8 hrs by RT-qPCR analysis; format: cell-based; summary of the method: as §1
Target sequence in this assay (P14618 2-531 limits assumed): as the sequence (P14618 2-531 limits assumed) above

[17] = test system: spontaneous PTEN-deleted breast carcinoma (Mus musculus); assay: Antitumor activity against mouse spontaneous PTEN-deleted breast carcinoma assessed as reduction in tumor weight at 50 mg/kg, ip administered every 2 days for 36 days relative to control; design: scale not given: the % may be the effect or the level left
[18] = test system: B16; assay: Antitumor activity against mouse B16 cells implanted in C57BL/6 mouse assessed as tumor volume at 50 mg/kg, ip administered every 2 days for 12 days measured during compound dosing relative to control; format: functional; summary of the method: as §3
[19] = molecular target: Pyruvate kinase PKLR (Homo sapiens, UniProt P30613); assay: Inhibition of recombinant human N-terminal His-tagged PKL expressed in Escherichia coli preincubated for 25 mins in presence of PEP/FBP followed by ADP/NADH addition measured after 25 mins by PK-LDH assay
[20] = molecular target: T1, Pyruvate kinase PKM; assay: Inhibition of PKM2 in human HCT116 cells measured after 8 hrs by fluorescent PK-LDH assay; format: cell-based
Summary of the method: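 HCT116 cells exposed to 2.5, 5, 10 or 20 μM for 8 h, then lysed in NP40 buffer. Lysate pyruvate kinase activity was measured immediately by fluorescent PK–LDH coupled assay.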
Target sequence in this assay (P14618 2-531 limits assumed): as above

[21] = molecular target: T1, Pyruvate kinase PKM; assay: Inhibition of PKM2 in human HCT116 cells assessed as reduction in cMYC-induced LDH gene expression at 20 uM after 8 hrs by RT-qPCR analysis; format: cell-based; summary of the method: as §1
Target sequence in this assay (P14618 2-531 limits assumed): as above

[22] = test system: B16; assay: Cytotoxicity against mouse B16 cells after 48 hrs by MTS assay; format: functional, cell-based; summary of the method: as §2
[23] = test system: HeLa; assay: Cytotoxicity against human HeLa cells after 48 hrs by MTS assay; format: functional, cell-based; summary of the method: as §2
[24] = test system: B16; assay: Antitumor activity against mouse B16 cells implanted in ip dosed C57BL/6 mouse assessed as tumor growth inhibition administered every 2 days for 12 days; format: functional, organism-based; summary of the method: as §3

Chain of Pyruvate kinase PKLR (P30613 whole entry): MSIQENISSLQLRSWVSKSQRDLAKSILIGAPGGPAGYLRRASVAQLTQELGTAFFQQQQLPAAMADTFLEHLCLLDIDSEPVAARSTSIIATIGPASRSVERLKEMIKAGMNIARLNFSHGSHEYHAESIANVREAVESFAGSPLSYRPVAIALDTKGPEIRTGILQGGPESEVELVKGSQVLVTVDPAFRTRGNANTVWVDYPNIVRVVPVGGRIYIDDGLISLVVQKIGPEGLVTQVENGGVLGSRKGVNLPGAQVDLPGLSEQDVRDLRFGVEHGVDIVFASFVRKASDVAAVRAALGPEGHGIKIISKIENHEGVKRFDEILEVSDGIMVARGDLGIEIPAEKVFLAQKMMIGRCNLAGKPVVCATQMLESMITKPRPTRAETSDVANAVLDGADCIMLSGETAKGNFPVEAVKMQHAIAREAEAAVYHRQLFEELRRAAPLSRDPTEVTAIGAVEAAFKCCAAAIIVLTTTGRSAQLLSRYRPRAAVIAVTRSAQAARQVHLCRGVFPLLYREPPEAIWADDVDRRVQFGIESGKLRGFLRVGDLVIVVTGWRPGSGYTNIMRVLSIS

- Ratio IC50 [1]: 4.5
- Ratio IC50 [2]: 1.5
Compound: CC(C)=CC[C@@H](O)C1=CC(=O)c2c(O)ccc(O)c2C1=O

- inhibition [3]: Active
- IC50 [4]: 880 nM
- IC50 [10]: 5070 nM
- Ratio IC50 [1]: 3.3
- Ratio IC50 [2]: 5.8
- inhibition [16]: Active
- IC50 [19]: 2900 nM
- inhibition [20]: Dose-dependent effect
- inhibition [21]: Active
Compound: O=C1C(CSC(=S)N2CCCCC2)=C(CSC(=S)N2CCCCC2)C(=O)c2ccccc21
- Activity [5]: Active
- Activity [6]: Dose-dependent effect
- IC50 ([6]; NCI-H1299, 48 h): 109 nM
- IC50 [7]: 32600 nM
- Activity [8]: 12%
- Activity [9]: 30%
- Activity [11]: Active
- Activity [12]: Non-Toxic
- Activity [13]: Dose-dependent effect
- IC50 ([13]; MCF7, 48 h): 61 nM
- Activity [14]: Dose-dependent effect
- IC50 ([14]; MDA-MB-231, 48 h): 135 nM
- Activity [15]: Dose-dependent effect
- IC50 ([15]; HCT-116, 48 h): 77 nM
- Activity [17]: 20%
- T/C [18]: 40%
- Activity [22]: Dose-dependent effect
- IC50 ([22]; B16, 48 h): 104 nM
- Activity [23]: Dose-dependent effect
- IC50 [23]: 124 nM
- TGI [24]: Dose-dependent effect
